Source: ChEMBL document CHEMBL1799916, “Novel 3,5-bis(bromohydroxybenzylidene)piperidin-4-ones as coactivator-associated arginine methyltransferase 1 inhibitors: enzyme selectivity and cellular activity” (J Med Chem, 2011)
Active and inactive are the calls of the source. The rule behind the calls is not given here.

What was measured:
[1] = target: T1, Histone-arginine methyltransferase CARM1 (Homo sapiens) (UniProt Q86X55); experiment: Inhibition of CARM1-mediated methylation of PABP1 at 20 uM after 90 mins by scintillation counting in presence of S-adenosyl-l-[methyl-3H]methionine
T1 sequence (whole entry): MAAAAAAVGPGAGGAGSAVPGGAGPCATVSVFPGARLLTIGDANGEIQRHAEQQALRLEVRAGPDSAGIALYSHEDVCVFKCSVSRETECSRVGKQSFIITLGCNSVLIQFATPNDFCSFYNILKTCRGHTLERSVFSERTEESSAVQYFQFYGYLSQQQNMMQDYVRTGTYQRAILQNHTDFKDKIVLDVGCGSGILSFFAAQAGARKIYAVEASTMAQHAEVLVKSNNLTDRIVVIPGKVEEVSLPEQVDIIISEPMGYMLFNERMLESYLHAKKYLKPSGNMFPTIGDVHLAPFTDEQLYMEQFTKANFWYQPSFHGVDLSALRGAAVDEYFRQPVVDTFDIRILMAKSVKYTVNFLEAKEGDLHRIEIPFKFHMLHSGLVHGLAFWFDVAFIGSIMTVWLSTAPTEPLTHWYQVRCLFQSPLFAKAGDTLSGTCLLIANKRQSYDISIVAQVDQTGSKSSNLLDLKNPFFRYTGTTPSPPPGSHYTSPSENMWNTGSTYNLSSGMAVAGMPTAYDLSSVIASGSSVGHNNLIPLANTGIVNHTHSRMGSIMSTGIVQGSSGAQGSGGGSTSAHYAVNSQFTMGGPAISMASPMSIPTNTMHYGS
In short: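 Recombinant CARM1 with PABP1 substrate in PBS pH 7.4 containing [³H]AdoMet, compound at 20 μM. Incubated 90 min at 30 °C, then SDS-PAGE, PVDF transfer and overnight film fluorography. Substrate bands cut out for scintillation counting.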

[2] = target: T2, Histone-arginine methyltransferase CARM1 (Homo sapiens, UniProt Q86X55); experiment: Inhibition of CARM1-mediated methylation of PABP1 after 90 mins by scintillation counting in presence of S-adenosyl-l-[methyl-3H]methionine
T2 sequence (Q86X55 whole entry): T1 sequence (whole entry)

[3] = target: Protein arginine N-methyltransferase 1 (Homo sapiens, UniProt Q99873); experiment: Inhibition of PRMT1-mediated methylation of NPL3 after 90 mins by scintillation counting in presence of S-adenosyl-l-[methyl-3H]methionine
[4] = target: T3, Histone-lysine N-methyltransferase SETD7 (Homo sapiens, UniProt Q8WTS6); experiment: Inhibition of SET7-mediated methylation of histone H3 after 90 mins by scintillation counting in presence of S-adenosyl-l-[methyl-3H]methionine
T3 sequence (Q8WTS6 whole entry): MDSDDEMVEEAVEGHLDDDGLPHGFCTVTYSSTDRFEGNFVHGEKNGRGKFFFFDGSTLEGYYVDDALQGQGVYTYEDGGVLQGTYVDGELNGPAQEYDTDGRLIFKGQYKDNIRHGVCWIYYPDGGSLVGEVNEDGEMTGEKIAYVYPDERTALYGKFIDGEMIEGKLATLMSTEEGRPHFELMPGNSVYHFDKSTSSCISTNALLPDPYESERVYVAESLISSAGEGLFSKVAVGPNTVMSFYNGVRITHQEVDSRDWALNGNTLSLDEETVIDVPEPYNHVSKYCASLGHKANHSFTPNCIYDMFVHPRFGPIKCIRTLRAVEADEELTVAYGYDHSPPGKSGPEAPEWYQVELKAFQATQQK

Protein arginine N-methyltransferase 1, sequence (Q99873 whole entry): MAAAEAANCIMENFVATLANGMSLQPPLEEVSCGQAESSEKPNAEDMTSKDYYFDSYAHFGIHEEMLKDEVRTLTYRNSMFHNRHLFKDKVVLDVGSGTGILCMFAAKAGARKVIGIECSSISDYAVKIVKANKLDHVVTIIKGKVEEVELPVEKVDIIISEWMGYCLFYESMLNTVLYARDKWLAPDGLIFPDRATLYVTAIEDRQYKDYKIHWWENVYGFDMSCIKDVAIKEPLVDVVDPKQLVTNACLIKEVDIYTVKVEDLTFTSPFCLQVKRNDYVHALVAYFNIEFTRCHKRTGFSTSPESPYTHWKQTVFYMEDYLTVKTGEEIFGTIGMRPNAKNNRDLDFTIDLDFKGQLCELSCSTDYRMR

SMILES | inhibition [1] | IC50 [2] [µM] | IC50 [3] [µM] | IC50 [4] [µM]
COc1ccc(CN2C/C(=C\c3ccc(O)c(Br)c3)C(=O)/C(=C/c3ccc(O)c(Br)c3)C2)cc1 | inactive |  |  | 
COc1cccc(CN2C/C(=C\c3ccc(O)c(Br)c3)C(=O)/C(=C/c3ccc(O)c(Br)c3)C2)c1 | inactive |  |  | 
O=C1/C(=C/c2ccc(O)c(Br)c2)CN(CCCc2ccccc2)C/C1=C\c1ccc(O)c(Br)c1 | inactive | 16 | > 667 | > 667
O=C1/C(=C/c2ccc(O)c(Br)c2)CN(CCc2ccccc2)C/C1=C\c1ccc(O)c(Br)c1 |  | 14.8 | > 667 | > 667
Cc1ccc(CN2C/C(=C\c3ccc(O)c(Br)c3)C(=O)/C(=C/c3ccc(O)c(Br)c3)C2)cc1 | inactive | 11.9 | > 667 | > 333

More lines, now with the values ahead:

inhibition [1] | IC50 [2] [µM] | IC50 [3] [µM] | IC50 [4] [µM] | SMILES
 | 12.2 | > 667 | > 600 | O=C1/C(=C/c2ccc(O)c(Br)c2)CN(Cc2ccc(Cl)cc2)C/C1=C\c1ccc(O)c(Br)c1
 | 12.5 | > 667 | > 667 | O=C1/C(=C/c2ccc(O)c(Br)c2)CN(Cc2ccccc2Cl)C/C1=C\c1ccc(O)c(Br)c1
 | 10.3 | > 667 | > 667 | Cc1ccccc1CN1C/C(=C\c2ccc(O)c(Br)c2)C(=O)/C(=C/c2ccc(O)c(Br)c2)C1
inactive |  |  |  | COc1ccccc1CN1C/C(=C\c2ccc(O)c(Br)c2)C(=O)/C(=C/c2ccc(O)c(Br)c2)C1
